Experiment [1] in a line: Her2 expression decrease, cell viability multiplex – SKBR3 breast tumor cells, AlphaScreen, ATP viability, primary screen (AID 461;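 active = Her2 level under about 52% in both replicate screens, with viability over 70% of control, limit read from the data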;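 for Her2 level: lower value means less Her2 protein in the cells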;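 for viability: percent of carrier control wells set as 100% viability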). Particulars: SKBR3 Her2 protein level, 18-24 h, measured here: SKBR3 viability, ATP luminescence, at 10 µM. (In general: In Alpha technology, singlet oxygen from a donor bead excites a nearby acceptor bead.)
Experiment [2] addresses Receptor tyrosine-protein kinase erbB-2 (Homo sapiens) (UniProt P04626). The experiment is described as above. Particulars: 18-24 h, at 10 µM, stronger effect = lower value.
Experiment [3] in a line: reduced viability of SK-BR-3 breast cancer cells – cell-based, 24 h, human, pilot screen (AID 572;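 active = viability at or below 10% of carrier control in both of two separate runs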;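 note: compound exposure lasted between 18 and 24 h rather than exactly 24 h; 100% = carrier-treated control wells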). Particulars: SK-BR-3 viability, CellTiter-Glo luminescence, at 10 µM, stronger effect = lower value. (In general: ATP-based viability assays read luminescence as a measure of living cells.)
Experiment [4] in a line: HUVEC growth inhibition – cell-based, human, primary screen (AID 575;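 active = viability at or below 30% in both replicate assays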;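 note: 100% = median of untreated cell wells with 0.1% DMSO on each plate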). Particulars: HUVEC proliferation, CellTiter-Glo luminescence, 72 h; at 10 µM; stronger effect = lower value. An outline of the steps: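 Assay system: Primary human umbilical vein endothelial cells | Quantity: 1250 cells per well | Medium: Supplemented EBM, 2% fetal bovine serum | Detection: CellTiter-Glo luminescence measuring cellular ATP | Read-out: % viability vs DMSO wells | Plate: Collagen-coated 384-well format | Times: 72 h exposure, 37 °C, 5% CO2, 30 min RT equilibration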

A short description of experiment [5]: H69AR cell proliferation blockers – human, duplicate replicates, primary screen (AID 580;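 active = viability at or under a set limit in both replicates, limit being median viability minus 3 SD, cut at about 48% in these data, passing the limit was not always enough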;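 note: 100% = mean luminescence of untreated wells and 0% = no signal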). Particulars: H69AR lung tumor cells viability, ATP luminescence, 72 h; at 10 µM; stronger effect = lower value.
Experiment [6] in a line: MRP1 drug-resistance reversers in H69AR cells – cell-based, doxorubicin co-treatment, pilot screen (AID 601;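 active = viability loss from added drug above about 55%, and viability with drug at most 40%, in both replicates, limit read from the data, passing the limit was not always enough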). Particulars: CellTiter-Glo, 72 h, at 10 µM; for differential viability (reversal): stronger effect = higher value.
The nature of experiment [7]: yeast transport mutant growth inhibition pilot in 384-well plates, post-Golgi transport modulator project (AID 636; in the data active = inhibition above about 31%). Particulars: absorbance 615 nm, about 18 h, stronger effect = higher value.
Experiment [8] can be described thus: growth suppression of yeast trafficking mutant, preliminary HTS, modulators of trafficking downstream of Golgi apparatus project, 1536-format plate, OD 615 nm (AID 637). Particulars: yeast transport mutant growth, absorbance 615 nm, 18 h; stronger effect = higher value.
Where [9] appears, read: H69AR cells + 2 uM doxorubicin, measured here: viability with 2 uM doxorubicin, stronger effect = lower value.
Where [10] appears, read: H69AR cells, compound alone cytotoxicity.

Calls of active or inactive are those of the source. Cut-off read from the data, not from the text of the source, unless noted: active = inhibition above about 30%; inactive = the rest.

Sequence of Receptor tyrosine-protein kinase erbB-2 (Homo sapiens) (P04626 whole entry, looked up): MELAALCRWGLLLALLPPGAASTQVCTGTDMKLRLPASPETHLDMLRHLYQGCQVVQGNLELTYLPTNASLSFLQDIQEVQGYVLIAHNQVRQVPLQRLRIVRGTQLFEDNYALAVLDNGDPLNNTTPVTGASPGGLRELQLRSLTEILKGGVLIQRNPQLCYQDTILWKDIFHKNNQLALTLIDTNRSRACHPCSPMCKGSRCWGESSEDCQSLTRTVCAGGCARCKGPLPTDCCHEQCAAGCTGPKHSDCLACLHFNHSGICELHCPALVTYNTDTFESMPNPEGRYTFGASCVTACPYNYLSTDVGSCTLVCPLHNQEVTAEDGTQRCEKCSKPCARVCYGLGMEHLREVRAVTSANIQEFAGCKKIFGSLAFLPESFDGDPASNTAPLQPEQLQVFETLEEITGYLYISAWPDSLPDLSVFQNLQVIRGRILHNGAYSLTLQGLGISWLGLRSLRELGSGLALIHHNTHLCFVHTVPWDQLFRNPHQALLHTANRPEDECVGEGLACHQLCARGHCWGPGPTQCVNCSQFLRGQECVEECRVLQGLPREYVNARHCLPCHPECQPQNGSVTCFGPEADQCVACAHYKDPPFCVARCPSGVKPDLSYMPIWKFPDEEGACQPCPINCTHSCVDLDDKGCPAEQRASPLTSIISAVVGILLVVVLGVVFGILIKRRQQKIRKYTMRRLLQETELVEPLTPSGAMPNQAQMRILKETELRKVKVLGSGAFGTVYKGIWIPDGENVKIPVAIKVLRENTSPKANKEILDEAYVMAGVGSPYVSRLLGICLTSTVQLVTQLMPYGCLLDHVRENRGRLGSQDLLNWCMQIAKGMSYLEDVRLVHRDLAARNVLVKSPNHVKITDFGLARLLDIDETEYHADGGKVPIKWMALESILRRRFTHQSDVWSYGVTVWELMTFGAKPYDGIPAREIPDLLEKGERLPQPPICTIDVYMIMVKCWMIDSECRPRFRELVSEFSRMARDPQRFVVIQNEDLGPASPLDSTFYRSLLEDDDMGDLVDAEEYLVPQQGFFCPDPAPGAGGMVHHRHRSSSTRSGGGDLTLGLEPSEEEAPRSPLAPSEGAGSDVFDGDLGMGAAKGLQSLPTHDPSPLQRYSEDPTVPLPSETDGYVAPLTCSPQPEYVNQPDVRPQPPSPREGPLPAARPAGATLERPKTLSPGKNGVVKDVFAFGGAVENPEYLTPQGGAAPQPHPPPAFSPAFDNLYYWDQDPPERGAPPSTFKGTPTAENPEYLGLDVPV

For orientation: viability means a read-out of living cells in per cent, often relative to untreated cells. By inhibition is commonly meant the change of the read-out against control, counted positive when it falls. Take `Cc1ccc(C(c2sc3nc(C)nn3c2O)N2CC(C)OC(C)C2)cc1` (stereo not given): the viability was 97% in experiment [1]; 97% (inactive) in experiment [3]; 104% (inactive) in experiment [4]; 101% (inactive) in experiment [5]; 90.2% in experiment [6] (setting [9]); 101% in experiment [6] (setting [10]). Besides, the Her2 level in experiment [2] is 93% (inactive). Besides, the differential viability (reversal) in experiment [6] (H69AR cells + 2 uM doxorubicin) was 11.1% (inactive). The inhibition was -1.17% (inactive) in experiment [7] and 0.49% (inactive) in experiment [8].

As for `NC(=O)C1(N2CCCCC2)CCN(C2CC(=O)N(Cc3cccs3)C2=O)CC1` (stereo not given), the viability in experiment [1] was 112%; in experiment [3], 112% (inactive); in experiment [4], 101% (inactive); in experiment [5], 98% (inactive); in experiment [6] (setting [9]) it was 91.3%; in experiment [6] (setting [10]), 98%. In addition, in experiment [2], the Her2 level is 103% (inactive). Moreover, the differential viability (reversal) in experiment [6] (H69AR cells + 2 uM doxorubicin) is 6.76% (inactive). The values for the inhibition in experiment [7] and in experiment [8] were -4.74% (inactive) and -0.48% (inactive), respectively.

Consider `CCOC(=O)N1CCN(S(=O)(=O)c2ccc(F)c(C(=O)Nc3cc(C)cc(C)c3)c2)CC1`, for which the viability in experiment [1] is 76%; in experiment [3] it was 76% (inactive); in experiment [4], 78.6% (inactive); in experiment [5], 83.3% (inactive); in experiment [6] (setting [9]), 81.9%; in experiment [6] (setting [10]), 83.3%. The Her2 level in experiment [2] was 112% (inactive). Also, the differential viability (reversal) in experiment [6] (H69AR cells + 2 uM doxorubicin) was 1.41% (inactive). Further, the results for the inhibition in experiment [7] and in experiment [8] were -2.11% (inactive) and -11.8% (inactive), respectively.

As for `Nc1ccc(-c2ccc(N)cc2C(F)(F)F)c(C(F)(F)F)c1`, the viability in experiment [1] was 94%; in experiment [3] it was 94% (inactive); in experiment [4], 75.1% (inactive); in experiment [5] it was 68.6% (inactive); in experiment [6] (setting [9]) it was 82.3%; in experiment [6] (setting [10]), 68.6%. In addition, in experiment [2], the Her2 level is 80% (inactive). The differential viability (reversal) in experiment [6] (H69AR cells + 2 uM doxorubicin) is -13.7% (inactive). For the same compound, the inhibition is -0.65% (inactive) in experiment [7] and -0.66% (inactive) in experiment [8].

On to `C=CCn1c(-c2cccs2)nc2nc3ccccc3nc21`, for which the viability is 87% in experiment [1]; 87% (inactive) in experiment [3]; 80.2% (inactive) in experiment [4]; 54.3% (inactive) in experiment [5]; 72.9% in experiment [6] (setting [9]); 54.3% in experiment [6] (setting [10]). In experiment [2], the Her2 level was 106% (inactive). In experiment [6] (H69AR cells + 2 uM doxorubicin), the differential viability (reversal) is -18.6% (inactive). Further, the figures for the inhibition in experiment [7] and in experiment [8] were -1.82% (inactive) and -8.73% (inactive), respectively.

Regarding `Cc1c(Cl)cccc1N1C(=O)c2ccccc2C1=O`, the viability in experiment [1] is 89.5%; in experiment [3], 89.5% (inactive); in experiment [4] it was 99.5% (inactive); in experiment [5], 111% (inactive); in experiment [6] (setting [9]), 108%; in experiment [6] (setting [10]), 111%. Further, in experiment [2], the Her2 level is 85.5% (inactive). Moreover, the differential viability (reversal) in experiment [6] (H69AR cells + 2 uM doxorubicin) was 2.93% (inactive). Moreover, the results for the inhibition in experiment [7] and in experiment [8] were -4.86% (inactive) and -2.3% (inactive), respectively.

In the case of `Cc1cc(C)n(CC2CC(=O)N(c3ccc(Cl)c(Cl)c3)C2=O)n1` (stereo not given), the viability in experiment [1] is 112%; in experiment [3], 112% (inactive); in experiment [4], 89.9% (inactive); in experiment [5] it was 104% (inactive); in experiment [6] (setting [9]) it was 93.4%; in experiment [6] (setting [10]), 104%. Moreover, the Her2 level in experiment [2] was 96.5% (inactive). The differential viability (reversal) in experiment [6] (H69AR cells + 2 uM doxorubicin) was 10.4% (inactive). Further, the inhibition in experiment [7] is -4.79% (inactive); in experiment [8], -9.05% (inactive).

As to `Cc1cc2c(nn1)CCC/C2=N\O`, the viability in experiment [1] was 104%; in experiment [3], 104% (inactive); in experiment [4] it was 123% (inactive); in experiment [5], 95.6% (inactive); in experiment [6] (setting [9]), 91.8%; in experiment [6] (setting [10]) it was 95.6%. Further, the Her2 level in experiment [2] is 99% (inactive). Besides, the differential viability (reversal) in experiment [6] (H69AR cells + 2 uM doxorubicin) was 3.77% (inactive). The inhibition in experiment [7] was -4.47% (inactive); in experiment [8], 6.72% (inactive).

Take `CCC(=O)N[C@@H]1CC(C(C)(C)NC(=O)CC)CC=C1C` (stereo not given in full): the viability in experiment [1] is 105%; in experiment [3] it was 105% (inactive); in experiment [4] it was 93.4% (inactive); in experiment [5], 86.4% (inactive); in experiment [6] (setting [9]), 87.4%; in experiment [6] (setting [10]) it was 86.4%. For the same compound, the Her2 level in experiment [2] is 83.5% (inactive). In addition, in experiment [6] (H69AR cells + 2 uM doxorubicin), the differential viability (reversal) is -1% (inactive). In addition, the inhibition is -5.33% (inactive) in experiment [7] and -0.33% (inactive) in experiment [8].

In the case of `Cc1ccccc1-n1c(=O)cc(N2CCN(C(=O)c3ccco3)CC2)[nH]c1=O`, the viability was 86% in experiment [1]; 86% (inactive) in experiment [3]; 100% (inactive) in experiment [4]; 98.3% (inactive) in experiment [5]; 88.5% in experiment [6] (setting [9]); 98.3% in experiment [6] (setting [10]). Moreover, in experiment [2], the Her2 level is 100% (inactive). Also, the differential viability (reversal) in experiment [6] (H69AR cells + 2 uM doxorubicin) was 9.79% (inactive). Moreover, the figures for the inhibition in experiment [7] and in experiment [8] were 0.77% (inactive) and 0.17% (inactive), respectively.

In the case of `O=c1oc2ccccc2c2nccnc12`, the viability in experiment [1] was 93.5%; in experiment [3] it was 93.5% (inactive); in experiment [4], 103% (inactive); in experiment [5], 96.5% (inactive); in experiment [6] (setting [9]), 91.4%; in experiment [6] (setting [10]) it was 96.5%. Also, in experiment [2], the Her2 level was 115% (inactive). In addition, the differential viability (reversal) in experiment [6] (H69AR cells + 2 uM doxorubicin) is 5.08% (inactive). For the same compound, the inhibition in experiment [7] is -0.13% (inactive); in experiment [8], -9.5% (inactive).

Turning to `CC1CCN(S(=O)(=O)c2cn(CC(=O)N3CCN(C)CC3)c(=O)c3ccccc23)CC1`, the viability in experiment [1] was 122%; in experiment [3], 122% (inactive); in experiment [4] it was 104% (inactive); in experiment [5], 97.4% (inactive); in experiment [6] (setting [9]) it was 97%; in experiment [6] (setting [10]) it was 97.4%. Besides, in experiment [2], the Her2 level was 97% (inactive). Also, the differential viability (reversal) in experiment [6] (H69AR cells + 2 uM doxorubicin) was 0.39% (inactive). For the same compound, the inhibition is -1.69% (inactive) in experiment [7] and -7.46% (inactive) in experiment [8].

As for `Nn1c(SCc2csc(-c3ccccc3)n2)nnc1-c1cccs1`, the viability in experiment [1] was 83%; in experiment [3], 83% (inactive); in experiment [4] it was 85.2% (inactive); in experiment [5], 97.3% (inactive); in experiment [6] (setting [9]), 91.2%; in experiment [6] (setting [10]), 97.3%. Moreover, the Her2 level in experiment [2] was 82.5% (inactive). For the same compound, the differential viability (reversal) in experiment [6] (H69AR cells + 2 uM doxorubicin) was 6.11% (inactive). In addition, the inhibition in experiment [7] is -9.05% (inactive); in experiment [8], 5.25% (inactive).

Consider `CCc1nnc2c3cnn(-c4ccccc4)c3ncn12`, for which the viability is 93.5% in experiment [1]; 93.5% (inactive) in experiment [3]; 102% (inactive) in experiment [4]; 110% (inactive) in experiment [5]; 94.6% in experiment [6] (setting [9]); 110% in experiment [6] (setting [10]). In addition, the Her2 level in experiment [2] is 95% (inactive). The differential viability (reversal) in experiment [6] (H69AR cells + 2 uM doxorubicin) is 15.1% (inactive). The inhibition is -3.92% (inactive) in experiment [7] and 2.38% (inactive) in experiment [8].

In the case of `CC1CN(S(=O)(=O)c2cccc(C(=O)OCc3cc(=O)oc4cc(O)ccc34)c2)CC(C)O1` (stereo not given), the viability in experiment [1] is 80.5%; in experiment [3], 80.5% (inactive); in experiment [4], 61.1% (inactive); in experiment [5], 78.2% (inactive); in experiment [6] (setting [9]) it was 62.1%; in experiment [6] (setting [10]), 78.2%. For the same compound, in experiment [2], the Her2 level was 87% (inactive). Also, in experiment [6] (H69AR cells + 2 uM doxorubicin), the differential viability (reversal) is 16.1% (inactive). In addition, the figures for the inhibition in experiment [7] and in experiment [8] were -6% (inactive) and -4.43% (inactive), respectively.

Turning to `COc1ccc2c(c1)[nH]c1c(=O)n(CC3CCCO3)cnc12` (stereo not given), the viability in experiment [1] is 86%; in experiment [3], 86% (inactive); in experiment [4] it was 97.2% (inactive); in experiment [5] it was 90.5% (inactive); in experiment [6] (setting [9]), 94.9%; in experiment [6] (setting [10]), 90.5%. In addition, the Her2 level in experiment [2] was 94% (inactive). For the same compound, in experiment [6] (H69AR cells + 2 uM doxorubicin), the differential viability (reversal) is -4.4% (inactive). Further, the inhibition in experiment [7] is -3.42% (inactive); in experiment [8], -6.39% (inactive).

Source of the values: PubChem BioAssay.
